Measurements: PMC3461514 (The Journal of Cell Biology, 2012)
Substitutions are numbered along the chain they refer to. Names and notes keep the numbering of the source. Values belong to the molecule of their own block, whether it stands above or below them.

Tests used:
[1] = biological target: T1, Rap1 (Homo sapiens, UniProt P62834, G12V); experiment: Pull-down of HA-Rap1V12 from HEK293 cell lysates by GST-KRIT1 F123 variants; assay type: binding
T1 sequence (P62834 1-184 G12V): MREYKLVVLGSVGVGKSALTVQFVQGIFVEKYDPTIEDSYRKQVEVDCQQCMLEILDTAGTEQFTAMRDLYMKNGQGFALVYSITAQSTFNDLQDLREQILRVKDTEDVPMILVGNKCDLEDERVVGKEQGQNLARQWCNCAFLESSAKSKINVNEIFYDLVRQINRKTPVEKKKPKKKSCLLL
In short: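 HEK293 cells were transfected (Lipofectamine Plus) with HA-Rap1A(G12V) cDNA, then lysed after 24 h in cold 50 mM Tris-HCl pH 7.4, 150 mM NaCl, 0.5% NP-40, 5 mM MgCl2 plus protease inhibitors. Bead-immobilized GST-KRIT1 FERM variants (WT or L717,721A; 10 µg) were incubated with 350 µg clarified lysate overnight at 4°C. Beads were washed, run on 4–20% SDS-PAGE and immunoblotted with monoclonal anti-HA (1:4,000).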

[2] = biological target: HEG1-C19 peptide (Homo sapiens, UniProt Q9ULI3); experiment: Affinity chromatography of KRIT1 FERM variants on HEG1-C19 peptide matrix; assay type: binding; settings: GFP-KRIT1 FERM from HEK293 cell lysates
In short: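 Pull-down: human HEG1 C19 cytoplasmic tail model protein (His6, N-terminal in vivo biotinylation tag, E. coli-expressed) immobilized on beads; 10 µg added to 350 µg clarified lysate of HEK293 transfected 24 h with GFP-KRIT1 FERM WT or L717,721A; lysis in 50 mM Tris-HCl pH 7.4, 150 mM NaCl, 0.5% NP-40, 5 mM MgCl2 plus protease inhibitors; 4°C overnight; washed, 4–20% SDS-PAGE, anti-GFP immunoblot; three experiments.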

interaction with Rap1 [1]: does not bind to Rap1
B1: GST-KRIT1 F123(R452E) (protein)
chain: EKVRIYRMDGSYRSVELKHGNNTTVQQIMEGMELSQETQQYFTIWICSENLSLQLKPYHKPLQHVRDWPEILAELTNLDPQRETPQLFLRRDVRLPLEVEKQIEDPLAILILFDEARYNLLKGFYTAPDAKLITLASLLLQIVYGNYESKKHKQGFLNEENLKSIVPVTKLKSKAPHWTNRILHEYKNLSTSEGVSKEMHHLQRMFLQNCWEIPTYGAAFFTGQIFTKASPSNHKVIPVYVGVNIKGLHLLNMETKALLISLKYGCFMWQLGDTDTCFQIHSMENKMSFIVHTKQAGLVVKLLMKLNGQLMPTER
modifications: left off: GST, end not stated, kept

binding to the HEG1-C19 peptide [2]: markedly reduced binding
B2: KRIT1(L717,721A): human KRIT1 Leu717/Leu721 to Ala mutant, used as FERM domain or full-length protein (protein)
chain: B1 chain with E33R, L298A, L302A
modifications: left off: GST, end not stated, kept
